Experimental data of several laboratories.

`N=C(N)NCCC[C@H](NC(=O)[C@H](Cc1ccccc1)NC(=O)[C@H](CCC(N)=O)NC(=O)OCc1ccccc1)C(=O)c1nccs1` gave a Tmax of 5 min (female C57BL/6 mouse, plasma; intravenous, 5 mg/kg).
`COc1cc(C(=O)c2nc(-c3cccc4[nH]ccc34)c[nH]2)cc(OC)c1OC` gave a Tmax of 8.4 min (male CD-1 mouse, plasma; intraperitoneal, 15 mg/kg).
`CC(C)CC(=O)OC[C@H]1O[C@@](C#N)(c2ccc3c(N)ncnn23)[C@H](O)[C@@H]1O` has an NOAEL of 100 mg/kg/day (general toxicity; beagle dog; oral, multiple doses).
The efflux ratio of `CC(=O)c1c(C)c2cnc(Nc3ccc(C4CCN(CCS(C)(=O)=O)CC4)cn3)nc2n(C2CCCC2)c1=O` is reported as 0.96 (Caco-2; 10 µM).
For `Cc1[nH]c(C)c(S(=O)(=O)Nc2ccc(S(F)(F)(F)(F)F)cc2)c1C(=O)N1CCC(F)(F)C1`, the Tmax was 120 min (mouse, brain; intraperitoneal, 40 mg/kg).
With `O=c1c2cc(Cl)c(CO)cc2[nH]c(=S)n1Cc1cccnc1` the efflux ratio was roughly 2 (Caco-2; 10 µM, 90 min, pH 7.4).
For `CC(C)NCC(O)COc1cccc2ccccc12` (stereo not shown), the efflux ratio was 0.7 (Caco-2; 10 µM, 2 h, pH 7.4).
`CCOC(=O)c1c(NC(=O)CNC(C)C)sc2c1CCCCC2` gave a Tmax of 30 min (male mouse, brain; intraperitoneal, 100 mg/kg, single dose).
`C[C@H]1O[C@@H](O[C@H]2[C@@H](O)C[C@H](O[C@H]3[C@@H](O)C[C@H](O[C@H]4CC[C@@]5(C)[C@H](CC[C@@H]6[C@@H]5C[C@@H](O)[C@]5(C)[C@@H](C7=CC(=O)OC7)CC[C@]65O)C4)O[C@@H]3C)O[C@@H]2C)C[C@H](O)[C@@H]1O` has an efflux ratio of 8.9 (Caco-2; 10 µM, 2 h, pH 7.4).
`O=c1c2cc(Cl)c(CO)cc2[nH]c(=S)n1Cc1cncnc1` gave an efflux ratio of roughly 2 (Caco-2; 10 µM, 90 min, pH 7.4).
